From ChEMBL document CHEMBL1817631, “Synthesis and characterization of tritylthioethanamine derivatives with potent KSP inhibitory activity” (Bioorg Med Chem, 2011)
pEC50: −log10 of the molar value. Active and inactive are the calls of the source. The rule behind the calls is not given here.

Tests used:
[1] = molecular target: T1, Kinesin-like protein Klp61F (Drosophila melanogaster) (UniProt P46863); experiment: Inhibition of Drosophila melanogaster Klp61F in S2 cells at 100 uM up to 7 hrs by immunofluorescence analysis; assay type: cell-based
T1 sequence (whole entry): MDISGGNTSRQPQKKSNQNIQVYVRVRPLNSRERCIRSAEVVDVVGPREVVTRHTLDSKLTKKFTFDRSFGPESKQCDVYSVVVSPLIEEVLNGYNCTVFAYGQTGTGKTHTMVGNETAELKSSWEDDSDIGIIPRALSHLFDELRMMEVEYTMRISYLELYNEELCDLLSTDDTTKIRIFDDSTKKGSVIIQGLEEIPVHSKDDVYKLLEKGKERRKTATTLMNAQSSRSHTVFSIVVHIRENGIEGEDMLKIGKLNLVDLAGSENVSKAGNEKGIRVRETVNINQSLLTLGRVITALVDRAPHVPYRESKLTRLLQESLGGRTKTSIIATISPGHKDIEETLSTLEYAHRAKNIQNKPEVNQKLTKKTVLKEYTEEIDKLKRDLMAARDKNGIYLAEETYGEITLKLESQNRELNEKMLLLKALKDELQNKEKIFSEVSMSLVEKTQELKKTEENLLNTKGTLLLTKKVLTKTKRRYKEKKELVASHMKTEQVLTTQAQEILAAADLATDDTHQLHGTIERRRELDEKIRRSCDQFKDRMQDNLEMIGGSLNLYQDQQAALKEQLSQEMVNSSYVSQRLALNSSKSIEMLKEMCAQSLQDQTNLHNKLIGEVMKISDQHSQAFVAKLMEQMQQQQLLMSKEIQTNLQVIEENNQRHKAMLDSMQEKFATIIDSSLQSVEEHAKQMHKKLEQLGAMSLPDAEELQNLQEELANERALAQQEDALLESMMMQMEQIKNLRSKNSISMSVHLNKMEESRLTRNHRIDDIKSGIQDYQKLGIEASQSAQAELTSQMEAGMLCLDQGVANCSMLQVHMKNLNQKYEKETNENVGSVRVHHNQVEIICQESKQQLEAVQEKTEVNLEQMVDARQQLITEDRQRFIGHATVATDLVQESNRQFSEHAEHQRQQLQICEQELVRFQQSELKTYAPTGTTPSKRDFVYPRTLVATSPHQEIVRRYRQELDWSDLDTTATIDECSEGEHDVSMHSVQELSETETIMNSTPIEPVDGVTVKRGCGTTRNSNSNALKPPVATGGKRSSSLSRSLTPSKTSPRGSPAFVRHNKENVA
Procedure, shortened: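 Drosophila S2 cells were exposed to compound over a three-log concentration range up to 100 μM, with treatments extending up to 7 h. Bipolar spindle formation was scored by immunofluorescence.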

NCI-H226 = experiment: Growth inhibition of human NCI-H226 cells; assay type: functional
[2] = Inhibition of bipolar spindle formation in Strongylocentrotus purpuratus eggs; assay type: functional, Egg
Procedure, shortened: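 S. purpuratus eggs (gametes released with 0.5M KCl) were fertilized in artificial seawater with 2 mM 3-amino triazole and stripped of envelopes 20 min post-fertilization. They were then cultured with 0.1% DMSO or inhibitor at 100 nM–100 μM, fixed at first mitosis and stained for microtubules and DNA. 100 cells per condition were scored for bipolar spindles to derive EC50.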

HeLa = experiment: Induction of KSP depletion in human HeLa cells after 4 hrs by immunofluorescence analysis; assay type: functional, cell-based
Procedure, shortened: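 HeLa cells were treated 4 h across a concentration series of compound in DMSO, then fixed in 100% MeOH at −20 °C. They were probed overnight at 4 °C with mouse anti-KSP and rabbit anti-EB1 to mark microtubules, with Alexa Fluor secondaries and DNA counterstain. KSP (green channel) images were taken at equivalent exposure times.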

UO-31 = experiment: Growth inhibition of human UO31 cells; assay type: functional
SK-OV-3 = experiment: Growth inhibition of human SKOV3 cells; assay type: functional
OVCAR-5 = experiment: Growth inhibition of human OVCAR5 cells; assay type: functional

inhibition [1]	SMILES	GI50 (NCI-H226) [µM]	pEC50 [2]	Activity (HeLa)	GI50 (UO-31) [µM]	GI50 (SK-OV-3) [µM]	GI50 (OVCAR-5) [µM]
inactive	COc1ccc(C(SC[C@H](N)C(=O)O)(c2ccccc2)c2ccccc2)cc1	–	–	–	–	–	–
inactive	COc1ccc(C(SC[C@@H](N)C(=O)O)(c2ccccc2)c2ccccc2)cc1	–	–	–	–	–	–

SMILES	inhibition [1]	GI50 (NCI-H226) [µM]	pEC50 [2]	Activity (HeLa)	GI50 (UO-31) [µM]	GI50 (SK-OV-3) [µM]	GI50 (OVCAR-5) [µM]
N[C@@H](CSC(c1ccccc1)(c1ccccc1)c1ccccc1)C(=O)O [S-TRITYL-L-CYSTEINE]	inactive	100	≤ 4.00	Dose-dependent effect	100	100	100
